Rows were chosen to be rich in hits. Some 0.77% of all compounds tested hit in one or more screens of this group.
bIAP activator: increases bovine intestinal alkaline phosphatase activity; purified bovine IAP, CDP-star luminescence, 30 min; hits give high values; fold of DMSO-control signal, blank-subtracted; activation factor at 20 µM; 200,000 compounds, 0.17% hits;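 active = activation factor of 2 or more at 20 µM, a signal rise over negative controls twice the positive control's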
mIAP block: blocks mouse intestinal alkaline phosphatase | purified mouse IAP, CDP-Star luminescence, 30 min | inhibition, % at 10 µM | 330,000 compounds, 0.2% hits;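 active = inhibition of at least 40% at 10 µM in the primary screen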
bIAP inhibitor: blocks bovine intestinal alkaline phosphatase activity | inhibition, % at 20 µM | purified bovine IAP, CDP-star luminescence, 30 min | AID 1019 | 190,000 tested, under 10 active;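 active = over 50% inhibition of intestinal alkaline phosphatase at 20 µM in the single-dose screen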
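Incubation: 30 min reaction at room temperature / Material: purified bovine intestinal alkaline phosphatase (IAP) enzyme / Input: enzyme at 1/65,000,000 dilution / Dosing: 20 µM single dose / Signal: CDP-star luminescence signal / Reagent: CDP-star chemiluminescent phosphatase substrate, 30 µM final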
hIAP inh: human IAP inhibition | purified IAP, CDP-Star luminescence, 30 min | inhibition, % at 10 µM | 330,000 compounds, 0.12% hits | AID 2544;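 active = inhibition reaching a set limit with compound at 10 µM in the primary screen, cut at about 35% in these data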
Target sequence (P09923 whole entry, looked up): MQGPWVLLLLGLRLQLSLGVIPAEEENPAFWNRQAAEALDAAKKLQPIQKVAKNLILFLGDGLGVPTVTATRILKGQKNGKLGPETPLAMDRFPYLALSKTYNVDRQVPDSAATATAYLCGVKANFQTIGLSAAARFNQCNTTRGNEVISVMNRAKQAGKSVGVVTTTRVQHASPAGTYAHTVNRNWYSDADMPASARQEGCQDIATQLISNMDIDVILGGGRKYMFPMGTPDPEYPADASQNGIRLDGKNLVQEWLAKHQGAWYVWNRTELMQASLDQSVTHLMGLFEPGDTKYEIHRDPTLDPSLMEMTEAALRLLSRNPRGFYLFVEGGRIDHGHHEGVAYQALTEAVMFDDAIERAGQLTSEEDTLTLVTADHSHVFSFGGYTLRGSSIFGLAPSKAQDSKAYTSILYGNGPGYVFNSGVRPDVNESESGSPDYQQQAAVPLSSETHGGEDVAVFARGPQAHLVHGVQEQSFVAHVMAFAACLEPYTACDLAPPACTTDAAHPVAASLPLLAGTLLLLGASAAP
mIAP act: mouse IAP activation | muIAP, CDP-Star luminescence, 30 min; hits give high values; 1 = vehicle-only enzyme signal, 0 = enzyme-free wells | activation factor at 10 µM | 330,000 compounds, 0.24% hits;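 active = activation factor of at least 2 at 20 µM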
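also added = chemiluminescent substrate CDP-Star | test system = mouse IAP enzyme | signal = chemiluminescence readout | compound = DMSO-dissolved test compounds | incubation = 30 min at room temperature | benchmarks = DMSO wells, no-enzyme wells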
hIAP activ: human IAP activation. P09923. purified human IAP, CDP-Star luminescence, 30 min; hits give high values; 1 = vehicle-only enzyme, 0 = enzyme-free background. activation factor at 10 µM. 330,000 compounds, 0.16% hits. AID 2524;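 active = activation factor of the enzyme at least 2-fold when tested at 20 µM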
Each line names hits and unclear results; the compound was inactive in the other large screens.

COc1cc(S(=O)(=O)N2CCOCC2)cc(C(=O)OCC(=O)NCc2ccco2)c1OC	none (no result: bIAP activator, bIAP inhibitor)
CC(=C\c1ccccc1)/C=C1/SC(=S)N(C(C(=O)O)C(C)C)C1=O (centres undefined)	none (no result: mIAP block, hIAP inh, mIAP act, hIAP activ)
COc1cc2c(cc1OC)C(C(=O)Nc1ccc3c(c1)OCCO3)C1c3ccccc3CCN1C2=O (centres undefined)	bIAP activator 2.5
CC1CCCCC1NC(=S)Nc1ccc(Cl)cc1Cl (centres undefined)	mIAP act 2.8
Cc1cc(C)cc(NC(=S)NCCN(C2CCCCC2)C2CCCC2)c1	mIAP act 2.1 (no result: bIAP inhibitor)
CCOC(=O)c1nnn(-c2nonc2N)c1-c1ccc(F)cc1	none
CC(C)CCNC(=O)Nc1ccc2c(c1)N(C)C(=O)CS2	none
CCOC(=O)c1ccc(NC(=S)NCc2ccc(F)cc2)cc1	mIAP act 2.31 (no result: bIAP activator, bIAP inhibitor)
CCCCOC(=O)c1ccc(NC(=O)Nc2ccc(OC)c(OC)c2)cc1	mIAP act 2.15
CC(C)(C)c1ccc(S(=O)(=O)N2CCN(Cc3cc4c(cc3O)OCO4)CC2)cc1	none (no result: bIAP activator, bIAP inhibitor)
CC(=O)N(C)c1ccc(NC(=O)C(Sc2ccccc2)c2ccccc2)cc1 (centres undefined)	bIAP activator 2.2
CCC(C)(C)NC(=O)C(c1cccs1)N(C(=O)c1ccn[nH]1)c1cccc(OC)c1 (centres undefined)	bIAP activator 2.1
C=CCSC1=N/C(=C\c2sccc2C)C(=O)S1	none
CCC(C)Sc1nnc(NS(=O)(=O)Cc2ccccc2)s1 (centres undefined)	none (no result: bIAP activator, bIAP inhibitor)
O=C1OC(/C(=C\Nc2cc(Cl)ccc2O)[N+](=O)[O-])c2ccccc21 (centres undefined)	none
O=C1C2CCCN2C(=O)N1CCN1CCN(CCO)CC1 (centres undefined)	bIAP activator 2.7
Cc1ccn2c(Nc3ccccc3C)c(-c3ccccn3)nc2c1	bIAP activator 2.1
C=C1CCN([C@@H](CC(C)C)C(=O)NCc2ccc(Cl)cc2)S(=O)(=O)c2ccccc21	mIAP block 46 (no result: bIAP activator, bIAP inhibitor)
CC(C)N(C(=S)Nc1cccnc1)c1ccccc1	none (no result: bIAP activator, bIAP inhibitor)
COCCn1c(=NC(=O)CSCC(=O)N2CCOCC2)sc2cc(C)ccc21	none (no result: bIAP activator, bIAP inhibitor)
CC1CCCN(CCCNC(=O)c2nn(C)c3c2CS(=O)(=O)c2ccccc2-3)C1 (centres undefined)	none (no result: bIAP activator, bIAP inhibitor)
CCOC(=O)c1ccc(NC(=S)NC2CCCC2)cc1	mIAP act 2.21
Cc1ccc(NC(=O)CCCN2C(=O)/C(=C/C=C/c3ccccc3)SC2=S)cc1	none
Cc1ccc(N=Cc2c(O)c3ccccc3oc2=O)c(C)c1	mIAP block 46.4 (no result: bIAP activator, bIAP inhibitor)
CC(=O)N1[C@H](C)C=C[C@]1(Cc1ccccc1)C(=O)NCCc1c[nH]c2ccccc12	none (no result: bIAP activator, bIAP inhibitor)
C#CCOCCOCCOCCNc1nc(N2CCN(C(=O)CCCCCCCCCCNC(=O)[C@H](CO)n3cc(CCCSC)nn3)CC2)nc(N2CCN(C(=O)CCCCCCCCCCNC(=O)[C@H](CO)n3cc(CCCSC)nn3)CC2)n1	none (no result: bIAP activator, bIAP inhibitor)
Cc1ccc(NP(=O)(Nc2ccc(C)cc2)Nc2ccc(C)cc2)cc1	mIAP act 2.46
C=CCNC(=O)/C=C/c1c(F)cccc1Cl	bIAP activator 2.7
CS(=O)(=O)c1nc([N+](=O)[O-])nn1CCCc1ccccc1	none (no result: bIAP activator, bIAP inhibitor)
Cc1ccc(C(=O)Nc2nnc(CC(=O)N/N=C/c3ccncc3)s2)cc1	none
CC[C@H](C)[C@@H](C(=O)NCCCCCCCCCCC(=O)N1CCN(C(=O)OC(C)(C)C)CC1)n1cc(CCCCCNC(=O)OC(C)(C)C)nn1	mIAP act 2.5 (no result: bIAP activator, bIAP inhibitor)
Cc1cc(NC(=O)C2CCCCC2C(=O)O)ccc1NC(=O)c1ccccc1 (centres undefined)	none (no result: bIAP activator, bIAP inhibitor)
CC(C)C[C@@]12C(=O)N(c3cccc(Br)c3)C(=O)N1[C@H](c1ccc(Cl)cc1)[C@@H]1C(=O)N(C3CCCCC3)C(=O)[C@@H]12	mIAP block 46.1 (no result: bIAP activator, bIAP inhibitor)
CCS(=O)(=O)NCc1ccc2[nH]c3c(c2c1)CCCC3	none
C=CCn1c2ccccc2c2nnc(SCCCn3c(=O)[nH]c4ccccc43)nc21	bIAP activator 2 (no result: mIAP block, hIAP inh, mIAP act, hIAP activ)
CC1CCCN(C(=O)C2(NC(=O)Nc3cccc(F)c3)CCCCC2)C1 (centres undefined)	mIAP act 3.1
CC(C)OC(=O)c1sc2nc(-c3ccccc3)ccc2c1N	none
NS(=O)(=O)c1ccc(N2N=C(c3ccccc3)CC2c2ccc(F)cc2)cc1 (centres undefined)	mIAP act 2.08
COC(=O)c1ccc(NC(=O)Nc2ccc(F)cc2)cc1	none
COc1ccc(OC)c(C(=O)NC(CC(N)=O)c2ccc(NCc3ccc(F)c(F)c3)c([N+](=O)[O-])c2)c1 (centres undefined)	mIAP block 48 (no result: bIAP activator, bIAP inhibitor)

Assay outcomes (PubChem)
